Experimental data collected from several papers.
Lines come from different studies, so protocols differ.
Target: Ephrin type-A receptor 5 (EPHA5, Homo sapiens, UniProt P54756)

`FC(F)(F)Oc1cccc(-c2cnc3ccc(-c4ccncc4)nn23)c1` gave a remaining binding of 90% (cell-free assay, competition with immobilised ligand; 5 µM).
With `O=C(c1ccc(Nc2nccc(-c3cc4ccccc4s3)n2)cc1)N1CCC(N2CCCC2)CC1` the remaining binding was 100% (binding, competition with immobilised ligand; 1 µM).
The remaining binding of `O=C(Nc1c[nH]nc1C(=O)NC1CCNCC1)c1cc(F)cc(F)c1` is reported as 100% (binding, competition with immobilised ligand; 1 µM).
With `O=C(Nc1cnc(Oc2ccc(F)cc2)nc1)N1CCc2ncccc2[C@@H]1c1ccc(F)cc1` the remaining binding was 100% (cell-free assay, competition with immobilised ligand; 1 µM).
With `O=C(c1ccc(Nc2ncc(Cl)c(-c3ccc(Cl)s3)n2)cc1)N1CCC(N2CCCC2)CC1` the remaining binding was 98% (binding, competition with immobilised ligand; 1 µM).
With `COc1ccnn2ncc(-c3ccnc(N(C)C)n3)c12` the remaining binding was 100% (binding; 1 µM).
For `COc1cnc(Nc2cccc(S(N)(=O)=O)c2)nc1N1CCN(c2ccccc2)CC1`, the remaining binding was 100% (binding, competition with immobilised ligand; 1 µM).
`CC1CCCN1c1nccc(-c2cnn3ncccc23)n1` (centres unmarked) has a remaining binding of 100% (binding; 1 µM).
`CCC(=N\O)/C(C)=C/c1ccc(F)cc1` has a remaining binding of 64% (cell-free assay, competition with immobilised ligand; 1 µM).
With `CN(c1nccc(-c2cnn3ncccc23)n1)C1CC1` the remaining binding was 100% (binding; 1 µM).
For `Cc1cc(C)c(-n2ccn3nc(-c4cccnc4)cc23)cc1NC(=O)c1cc(C#N)cc(S(F)(F)(F)(F)F)c1`, the remaining binding was 92.4% (cell-free assay, competition with immobilised ligand; 0.1 µM).
With `N[C@@H]1CCN(c2nccc(-c3cnn4ncccc34)n2)C1` the remaining binding was 100% (binding; 1 µM).
The remaining binding of `O=C(NCCCN1CCOCC1)c1ccc(Nc2nccc(-c3cc4ccccc4s3)n2)cc1` is reported as 88% (binding, competition with immobilised ligand; 1 µM).
For `CNC(=O)[C@@H]1CC[C@@H](n2c(-c3ccc4cnccc4c3)nc3ccc(C(=O)NCc4cccc(C(N)=O)c4)cc32)C1`, the remaining binding was 100% (binding, competition with immobilised ligand; 1 µM).
`COc1cccc(CNC(=O)c2nc3scc(COCc4ccc(C(=O)O)cc4)c3c(=O)[nH]2)c1` has a remaining binding of 98.5% (cell-free assay, competition with immobilised ligand; 1 µM).
For `COc1ncc2cc3ccccc3nc2c1C#N`, the remaining binding was 99% (cell-free assay, competition with immobilised ligand; 5 µM).
For `CC(=O)Nc1c(C(C)=O)c(=O)n(C)c2nc(-c3ccc(Cl)cc3Cl)c(-c3ccc(Cl)cc3)cc12`, the remaining binding was 100% (cell-free assay, competition with immobilised ligand; 1 µM).
`CN(C)c1nccc(-c2cnn3ncccc23)n1` gave a remaining binding of 100% (binding; 1 µM).
For `C[C@H](c1cccc(C#N)c1)n1cc(Cl)cc(C(N)=O)c1=N`, the remaining binding was 96% (cell-free assay, competition with immobilised ligand; 1 µM).
For `C[C@H]1CCN(c2nccc(-c3cnn4ncccc34)n2)C1`, the remaining binding was 95% (binding; 1 µM).
